Laboratory results: publication PMC6771261 (Journal of natural products, 2019)

Tests used:
HRECs = test: Matrigel based tube formation assay; assay type: cell-based, human; settings: HRECs on Matrigel, 8 hours, different concentrations
Procedure, shortened: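 HRECs (passage 5–8) in EGM-2 were seeded at 15,000 cells per well onto Matrigel-coated wells, with DMSO vehicle or a range of test compound concentrations. A known antiangiogenic homoisoflavonoid served as positive control. After 8 h, wells were imaged and tube length was quantified by image analysis. Mean ± SEM, n=3–6 wells, duplicate experiments; one-way ANOVA with Dunnett's post hoc test vs DMSO.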

[1] = test system: HRECs (human retinal microvascular endothelial cells); settings: read-out: GI50 (HREC); as reported; cited from earlier work
Y79 retinoblastoma cells = settings: read-out: GI50 (Y79); as reported; cited from earlier work
[2] = test system: HUVECs (human umbilical vein endothelial cells); settings: read-out: GI50 (HUVEC); as reported; cited from earlier work
[3] = test system: 92–1 uveal melanoma cells; settings: read-out: GI50 (92–1); as reported; cited from earlier work

With COc1ccc(C[C@@H]2COc3cc(OC)c(OC)c(OC)c3C2=O)cc1O [Compound 45, 5,6,7-trimethoxy-3(R)-(3ʹhydroxy-4ʹ-methoxybenzyl)-4-chromanone] the “ability of HRECs to form tubes (tubule length compared to DMSO control)” value (HRECs) was “effective”.

For COc1ccc(CC2COc3cc(O)c(OC)c(O)c3C2=O)cc1O (stereo not shown) [cremastranone], the GI50 [1] is listed as 0.22 µM, the GI50 (Y79 retinoblastoma cells) is listed as 9.8 µM and the GI50 [2] is listed as 0.38 µM. The GI50 [3] was 48 µM.

In the case of COc1ccc(/C=C2\COc3cc(OC)c(OC)c(O)c3C2=O)cc1O [Compound 48, (E)-5-hydroxy-6,7-trimethoxy-3-(3ʹhydroxy-4ʹ-methoxybenzylidene)-4-chromanone], the “ability of HRECs to form tubes (tubule length compared to DMSO control)” value (HRECs) is reported as “effective”.

In the case of CCOc1ccc(C(=O)/C=C/c2ccc(OC)c(OC)c2)c(O)c1C [Compound 50, (E)-3-(3,4-dimethoxylphenyl)-1-(4-ethoxy-2-hydroxy-3-methyl-phenyl)prop-2-en-1-one], the “ability of HRECs to form tubes (tubule length compared to DMSO control)” value (HRECs) is reported as “effective”.
